Test results published in ChEMBL document CHEMBL1121782, “New monofunctional reagents for DNA as possible agents for the photochemotherapy of psoriasis: derivatives of 4,5'-dimethylangelicin” (J Med Chem, 1981).
In brackets after ≈: the same amount, converted by molar mass.

Key:
[1] = Specific radioactivity of the compound.; assay type: ADME
[2] = Water solubility of the compound; assay type: ADME; conditions: for S: buffer; for solubility: water, read-out: S
Nucleic Acid = experiment: The compound was tested for its ability to bind to calf thymus DNA; assay type: nucleic-acid assay; conditions: Bos taurus
Summary of the method: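 Calf thymus DNA (hypochromicity over 40%) in water with 1.5 × 10-2 M NaCl and 1 × 10^-3 M EDTA, no irradiation. Ground-state binding by equilibrium dialysis or fluorimetric titration. r (ligand bound per nucleotide) and c (free ligand, mol/L) plotted per Scatchard. Intrinsic constant K and site size n fitted iteratively to McGhee–von Hippel by least squares until both changed by less than 1%.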

Mus musculus [3] = species on record: Mus musculus; experiment: compound was evaluated for its ability to inhibit DNA synthesis in Ehrlich ascites tumor cells by irradiation (365 nM); assay type: functional
Summary of the method: (§1)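 Ehrlich ascites tumor cells in Hank's solution (2 × 10^7 cells/mL) irradiated on ice with 1.9 × 10^-5 M compound, Philips HPW 125 lamp at 20 cm (2.02 × 10^16 quanta/s incident). 2 × 10^6 cells then pulsed 15 min at 37 °C with 1 μCi [3H]thymidine (DNA) or [3H]uridine (RNA). Acid-insoluble counts taken as % of untreated cells. D50 is the UV-A dose giving 50% inhibition. Each dose run at least in duplicate.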

Mus musculus [4] = species on record: Mus musculus; experiment: Compound was evaluated for its ability to inhibit RNA synthesis in Ehrlich ascites tumor cells by irradiation (365 nM),; assay type: functional; summary of the method: as §1
Mus musculus [5] = species on record: Mus musculus; experiment: Compound was evaluated for its ability to inhibit DNA synthesis in Ehrlich ascites tumor cells by irradiation (365 nM); assay type: functional
Summary of the method: (§2)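 Ehrlich ascites tumour cells in Hank's solution (2 × 10^7 cells/mL) irradiated on ice with UV-A (Philips HPW 125, 20 cm; 2.02 × 10^16 quanta/s on whole sample) with 1.9 × 10^-5 M compound. Then 2 × 10^6 cells incubated 15 min at 37 °C with 1 μCi [3H]thymidine (DNA) or [3H]uridine (RNA). TCA-insoluble counts as % of untreated; D50 = UV dose giving 50% inhibition; doses ≥duplicate.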

Mus musculus [6] = species on record: Mus musculus; experiment: Compound was evaluated for its ability to inhibit RNA synthesis in Ehrlich ascites tumor cells by irradiation (365 nM); assay type: functional; summary of the method: as §2

| Compound | Specific radioactivity [1] | S [2] | solubility [2] | K (Nucleic Acid) | D50 (Mus musculus [3]) | D50 (Mus musculus [4]) | D50 (Mus musculus [5]) | D50 (Mus musculus [6]) |
| --- | --- | --- | --- | --- | --- | --- | --- | --- |
| COCc1c(C)oc2ccc3c(C)cc(=O)oc3c12 | 0.21 Ci/M | 0.000056 M l-1 | 15.3 µg/mL (≈ 59.2 µM) | 700 | 22.7 quanta*10e-18 | 13.8 quanta*10e-18 |  |  |
| O=c1ccc2ccc3occc3c2o1 [ANGELICIN] | 1.59 Ci/M |  |  |  |  |  | 25 quanta*10e-18 | 23.3 quanta*10e-18 |
| Cc1oc2ccc3c(C)cc(=O)oc3c2c1CN.Cl | 0.13 Ci/M | > 0.004 M l-1 | > 1000 µg/mL | 16300 | 100 quanta*10e-18 | 100 quanta*10e-18 |  |  |
| Cc1oc2ccc3c(C)cc(=O)oc3c2c1CO | 0.13 Ci/M | 0.00007 M l-1 | 17.1 µg/mL (≈ 70 µM) | 1250 | 9.2 quanta*10e-18 | 13.8 quanta*10e-18 |  |  |
| Cc1cc2c(ccc3c(C)cc(=O)oc32)o1 | 5.11 Ci/M | 3.7e-05 M l-1 | 8 µg/mL (≈ 37.3 µM) | 1400 | 10.8 quanta*10e-18 | 13.5 quanta*10e-18 |  |  |
